Here are results for 20 compounds from ChEMBL document CHEMBL2384996 (J Med Chem, 2013).

Data set [1] in a line: Antagonist activity at Gloeobacter violaceus ligand-gated ion channel expressed in Xenopus oocytes assessed as inhibition of MES buffer pH 5.5 -induced currents after 30 secs by voltage clamp technique. Type of data set: cell-based. The following applies: Oocyte. An outline of the steps: (§1)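 GLIC expressed in Xenopus oocytes, two-electrode voltage clamp. Current elicited by pH 5.5 MES buffer (100 mM NaCl, 3 mM KCl, 1 mM CaCl2, 1 mM MgCl2, 10 mM MES) for 30 sec to steady state. Compound then co-applied for 30 sec in the same pH 5.5 buffer, followed by washout with buffer alone. Oocytes held in Barth's medium after injection.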

Data set [2] deals with Oocyte. The data set can be described thus: Inhibition of Gloeobacter violaceus ligand-gated ion channel expressed in Xenopus laevis oocytes assessed as inhibition of MES buffer pH 5.5 -induced currents at 300 uM after 30 secs by voltage clamp technique. It is filed as cell-based. The gist of the method: as §1
The subject of data set [3] is Oocyte. Kind of data set: Inhibition of Gloeobacter violaceus ligand-gated ion channel expressed in Xenopus laevis oocytes assessed as inhibition of MES buffer pH 5.5 -induced currents at 100 uM after 30 secs by voltage clamp technique. It is filed as cell-based. The gist of the method:
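GLIC-expressing oocytes kept in Barth's medium (88 mM NaCl, 1 mM KCl, 2.4 mM NaHCO3, 15 mM HEPES, 0.3 mM NaNO3, 0.7 mM CaCl2). Each cell was first given pH 5.5 buffer (100 mM NaCl, 3 mM KCl, 1 mM CaCl2, 1 mM MgCl2, 10 mM MES) for 30 sec. Compound was then co-applied in the same buffer for 30 sec, followed by washout. Mean ± sd, n ≥ 3 cells.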

Data set [4] concerns Oocyte. The data set can be described thus: Inhibition of Gloeobacter violaceus ligand-gated ion channel expressed in Xenopus laevis oocytes assessed as inhibition of MES buffer pH 5.5 -induced currents at 1 mM after 30 secs by voltage clamp technique. Type of data set: cell-based. The gist of the method: as §1
A short description of data set [5]: Dissociation constant, pKa of the compound. Type of data set: physicochemical.
Data set [6] relates to Oocyte. The data set can be described thus: Inhibition of Gloeobacter violaceus ligand-gated ion channel expressed in Xenopus laevis oocytes assessed as inhibition of buffer at pH 4 -induced currents at 100 uM after 30 secs by voltage clamp technique. It is filed as cell-based.
The test system of data set [7] is Gloeobacter violaceus. Kind of data set: Inhibition of Gloeobacter violaceus ligand-gated ion channel R133A mutant at 1 mM. An outline of the steps:
(§2)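 Alanine point mutants of GLIC expressed in Xenopus oocytes, voltage clamp. Compound co-applied with pH 5.5 buffer (100 mM NaCl, 3 mM KCl, 1 mM CaCl2, 1 mM MgCl2, 10 mM MES). Concentration-inhibition curves used for IC50; single-point inhibition taken at 100 μM, or at up to 1 mM. Mean ± sd, n ≥ 3 cells.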

Data set [8] in a line: Inhibition of Gloeobacter violaceus ligand-gated ion channel E177A mutant. The gist of the method: as §2
Data set [9] relates to Gloeobacter violaceus. The data set can be described thus: Inhibition of Gloeobacter violaceus ligand-gated ion channel E177A mutant at 100 uM. An outline of the steps: as §2
Data set [10] relates to Oocyte. Kind of data set: Inhibition of Gloeobacter violaceus ligand-gated ion channel expressed in Xenopus laevis oocytes assessed as inhibition of MES buffer-induced currents at 1 mM at pH 5.5 measured after wash-out by voltage clamp technique. It is filed as cell-based.
Data set [11] has as its system Oocyte. The data set can be described thus: Selectivity ratio of IC50 for Gloeobacter violaceus ligand-gated ion channel E177A mutant to IC50 for wild-type Gloeobacter violaceus ligand-gated ion channel expressed in Xenopus oocytes. Type of data set: cell-based.
The subject of data set [12] is Oocyte. The data set can be described thus: Selectivity ratio of IC50 for Gloeobacter violaceus ligand-gated ion channel R105A mutant to IC50 for wild-type Gloeobacter violaceus ligand-gated ion channel expressed in Xenopus oocytes. Type of data set: cell-based.
The test system of data set [13] is Gloeobacter violaceus. Kind of data set: Inhibition of Gloeobacter violaceus ligand-gated ion channel R77A mutant at 100 uM. The gist of the method: as §2
A short description of data set [14]: Inhibition of Gloeobacter violaceus ligand-gated ion channel R105A mutant. The gist of the method:
as §2

The nature of data set [15]: Inhibition of Gloeobacter violaceus ligand-gated ion channel E181A mutant. An outline of the steps: as §2
Data set [16] can be described thus: Inhibition of Gloeobacter violaceus ligand-gated ion channel R77A mutant. The gist of the method: as §2
The test system of data set [17] is Oocyte. Kind of data set: Selectivity ratio of IC50 for Gloeobacter violaceus ligand-gated ion channel R77A mutant to IC50 for wild-type Gloeobacter violaceus ligand-gated ion channel expressed in Xenopus oocytes. It is filed as cell-based.
Data set [18] relates to Gloeobacter violaceus. The data set can be described thus: Inhibition of Gloeobacter violaceus ligand-gated ion channel E181A mutant at 100 uM. An outline of the steps:
as §2

The test system of data set [19] is Gloeobacter violaceus. The data set can be described thus: Inhibition of Gloeobacter violaceus ligand-gated ion channel R105A mutant at 100 uM. An outline of the steps:
as §2

Activity calls are given as the source filed them. The calls are words filed in the database; no cut-off is given here.

In the case of `NC(=O)/C=C/c1ccc(O)c(O)c1`, the IC50 in [1] stood at 347 µM. For the same compound, the inhibition in the data set with Oocyte [2] stood at 51.6%.
`O=C(O)/C=C/c1ccc2c(c1)OCO2`: the IC50 in data set [1] was determined as 28.8 µM. In addition, the inhibition with Oocyte [3] was 79.7%.
Consider `OC/C=C/c1ccc(O)c(O)c1`, for which, in the data set on Oocyte [4], the inhibition was found to be 95.2%. Besides, in data set [1], the IC50 was found to be 73.9 µM.
Regarding `O=C(O)COc1ccccc1`, the inhibition in the data set on Oocyte [4] worked out at 98.5%. Also, the IC50 in [1] is 53.3 µM. In addition, the pKa in data set [5] is 3.2.
Turning to `COc1ccc2cc(C(=O)O)c(=O)oc2c1`, the inhibition in the data set with Oocyte [4] was 96%. The IC50 in [1] worked out at 168 µM.
`O=C(O)C(=Cc1ccccc1)C(=O)O`: the inhibition in the data set on Oocyte [4] came to 25%. Moreover, the IC50 in [1] was determined as 7940 µM. This compound returned a pKa in data set [5] of 3.5.
On the same counts, the results for `O=C(O)/C=C/c1cccc(C(F)(F)F)c1` are 94.6%, 25.3 µM and 4.6.
For the compound `O=C(O)C(=C/C=C/c1ccccc1)C(=O)O`, the inhibition with Oocyte [4] was found to be 92.2%. Besides, in data set [1], the IC50 was 83.5 µM. The same compound came in with a pKa in data set [5] of 3.45.
For the compound `CCNC(=O)/C=C/c1ccc(O)c(O)c1`, in the data set with Oocyte [4], the inhibition is 81.6%. Besides, the IC50 in data set [1] worked out at 295 µM. Also, the inhibition entry in the data set on Oocyte [6] (300 uM, in the assay text read “at 300 uM” for “at 100 uM”) was “inactive”.
For the compound `COc1ccc(/C=C/C(=O)O)cc1OC`, in the data set with Oocyte [4], the inhibition was determined as 75.6%. The IC50 in data set [1] was found to be 206 µM. Besides, the pKa in data set [5] was 4.55.
On the same counts, the results for `O=C(O)/C=C/c1cccc(Cl)c1` [3-CHLORO-CINNAMIC ACID] are 95%, 13.7 µM and 4.8.
Consider `O=C(O)c1ccc2ccccc2c1` [BETA-NAPHTOIC ACID], for which the inhibition in the data set on Oocyte [4] came to 96.4%. For the same compound, the IC50 in [1] worked out at 61.4 µM. This compound showed a pKa in [5] of 4.45.
`O=C(O)/C=C/c1ccc(O)c(O)c1` [CAFFEIC ACID]: the inhibition result in the data set with Gloeobacter violaceus [7], with Oocyte [10] and in the data set on Oocyte [6] (100 uM) was “inactive” throughout. In addition, the IC50 was determined as 506 µM in [8]; 16.7 µM in data set [1]; 420 µM in data set [14]; 24.1 µM in data set [15]; 945 µM in data set [16]. Besides, the inhibition with Oocyte [4] turned out to be 93.8%; in the data set on Gloeobacter violaceus [9], 15%; in the data set on Gloeobacter violaceus [13], 15%; with Gloeobacter violaceus [18], 80%; in the data set on Gloeobacter violaceus [19] it was 15%. This compound also yielded a pKa in data set [5] of 4.35. The Ratio IC50 in the data set with Oocyte [11], with Oocyte [12] and with Oocyte [17] was > 10 each time.
As to `O=C(O)/C=C/c1ccccc1` [CINNAMIC ACID], the inhibition with Oocyte [4] is 97.5%. In data set [1], the IC50 came out at 34.6 µM.
Regarding `O=C(O)/C=C/c1ccc(O)cc1` [COUMARIC ACID], in [1], the IC50 worked out at 9.59 µM. In addition, the inhibition in the data set on Oocyte [2] was determined as 91.4%.
As for `O=C(O)c1cc2ccccc2oc1=O` [COUMARIN-3-CARBOXYLIC ACID], the inhibition in the data set with Oocyte [4] is 84%. Moreover, the IC50 in data set [1] was 282 µM. In data set [5], this compound returned a pKa of 3.6.
On to `O=C(O)CCc1ccc(O)c(O)c1` [DIHYDROCAFFEIC ACID], for which the inhibition in the data set on Oocyte [4] amounted to 90.5%. Moreover, the IC50 in data set [1] was 86.8 µM. Besides, the pKa in data set [5] is 4.3.
For the compound `CCOC(=O)/C=C/c1ccc(O)c(O)c1` [ETHYL CAFFEATE], in the data set with Oocyte [4], the inhibition is 91.8%. Moreover, the IC50 in data set [1] was 246 µM.
Regarding `COc1ccc(/C=C/C(=O)O)cc1O` [ISOFERULIC ACID], the inhibition in the data set with Oocyte [4] came to 98.5%. The IC50 in [1] amounted to 13.5 µM.
On the same counts, the results for `COC(=O)/C=C/c1ccc(O)c(O)c1` [METHYLCAFFEATE] are 78% and 388 µM.
